Measurements as given in ChEMBL document CHEMBL1811838, “Antimalarial activity of natural and synthetic prodiginines” (J Med Chem, 2011).
The source made the active and inactive calls. The calls are words filed in the database; no cut-off is given here.

How the values were obtained:
Plasmodium falciparum [1] = assay: Antimalarial activity Plasmodium falciparum D6 after 72 hrs by SYBR Green I based fluorescence assay; assay type: functional, organism-based; settings: D6, 72 h
Procedure, shortened: (§1)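 P. falciparum (D6 pansensitive; Dd2 MDR) cultured under standard conditions and grown 72 h with varying compound concentrations, chloroquine positive control or no drug, each condition in quadruplicate. Growth measured by SYBR Green I fluorescence with minor modifications; IC50 = concentration inhibiting growth by 50%.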

Mus musculus [2] = assay: Toxicity in Plasmodium yoelii infected CF-1 mouse assessed as weight loss at 5 mg/kg, po qd for 3 days relative to control; assay type: organism-based; parameters: dose 5 mg/kg, route oral; settings: in vivo, 72 h
Procedure, shortened: (§2)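 Female outbred CF-1 mice were infected i.v. via the tail vein with 5 × 10^5 P. yoelii Kenya-infected erythrocytes, in groups of five. Compound or vehicle alone was given by gavage in caprylic/capric triglyceride once daily for 3 days, starting 24 h post-infection. One day after the last dose, Giemsa-stained thin smears were scored by microscopy for % parasitemia versus untreated controls. Group mean weight was recorded as day 3 versus day 0.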

Plasmodium falciparum [3] = assay: Antimalarial activity multidrug-resistant Plasmodium falciparum Dd2 after 72 hrs by SYBR Green I based fluorescence assay; assay type: functional, organism-based; settings: Dd2, 72 h; procedure, shortened: as §1
Plasmodium yoelii [4] = assay: Antimalarial activity Plasmodium yoelii infected in CF-1 mouse assessed as reduction of parasitemia at 25 mg/kg, po qd for 3 days administered 24 hrs after infection measured after 24 hrs last dose relative to control; assay type: functional; parameters: scale not given: the % may be the effect or the level left
Procedure, shortened: (§3)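 Female outbred CF-1 mice infected iv (tail vein) with 5 × 10^5 P. yoelii Kenya-infected erythrocytes. Groups of five given compound or vehicle alone by gavage in caprylic/capric triglyceride once daily for 3 days starting 24 h post-infection. One day after last dose, Giemsa-stained thin smears scored microscopically for % infected erythrocytes vs untreated controls. Group mean weight day 3 vs day 0. Smear-negative mice followed; parasite-free at 28 days counted cured.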

Mus musculus [5] = assay: Toxicity in Plasmodium yoelii infected CF-1 mouse assessed as weight loss at 25 mg/kg, po qd for 3 days relative to control; assay type: organism-based; parameters: dose 25 mg/kg, route oral; settings: in vivo, 72 h; procedure, shortened: as §2
Plasmodium yoelii [6] = assay: Antimalarial activity Plasmodium yoelii infected in CF-1 mouse assessed as reduction of parasitemia at 5 mg/kg, po qd for 3 days administered 24 hrs after infection measured after 24 hrs last dose relative to control; assay type: functional; parameters: scale not given: the % may be the effect or the level left; procedure, shortened: as §2
[7] = Toxicity in C57BL/6J mouse splenic lymphocytes after 72 hrs by Alamar blue Assay; assay type: cell-based; settings: splenic lymphocyte
Procedure, shortened: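 Splenic lymphocytes from C57BL/6J mice washed, then stimulated with 1 μg/mL concanavalin A in RPMI/10% FBS with 50 μM β-mercaptoethanol. Seeded at 2 × 10^5 cells/well with serially diluted compound for 72 h at 37 °C, 5% CO2. Resazurin added (final 10 μM) for another 24 h; fluorescence read at ex 560/em 590 nm.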

Mus musculus [8] = assay: Toxicity in Plasmodium yoelii infected CF-1 mouse assessed as temporary weight loss at 100 mg/kg, po qd for 3 days; assay type: organism-based; parameters: dose 100 mg/kg, route oral; settings: in vivo, 72 h; procedure, shortened: as §3
Plasmodium yoelii [9] = assay: Antimalarial activity Plasmodium yoelii infected in CF-1 mouse assessed as complete parasite clearance at 100 mg/kg, po qd for 3 days administered 24 hrs after infection measured after 24 hrs last dose; assay type: functional, organism-based; parameters: dose 100 mg/kg; procedure, shortened: as §3

| SMILES | IC50 (Plasmodium falciparum [1]) | Activity (Mus musculus [2]) | IC50 (Plasmodium falciparum [3]) | Activity (Plasmodium yoelii [4]) | Activity (Mus musculus [5]) | Activity (Plasmodium yoelii [6]) | IC50 [7] | Activity (Mus musculus [8]) | Activity (Plasmodium yoelii [9]) |
| --- | --- | --- | --- | --- | --- | --- | --- | --- | --- |
| CCCCCCCCc1cc(CCC)c(/C=C2\N=C(c3ccc[nH]3)C=C2OC)[nH]1 | 2.9 nM | 100.1% | 2.7 nM | 100% | 92.4% | 90% | < 125 nM |  |  |
| CCCc1cc(Cc2ccc(Cl)cc2)c(/C=C2\N=C(c3ccc[nH]3)C=C2OC)[nH]1 | 3 nM | 102.9% | 2.6 nM | 100% | 87.6% | 94% | < 125 nM |  |  |
| CCC1CCCCCCCCC2=N/C(=C\c3[nH]c(-c4ccc[nH]4)cc3OC)C1=C2 (configuration not stated) [METACYCLOPRODIGININE] | 1.7 nM |  |  | >99% |  |  |  | Toxic | Active |
| COC1=CC(c2ccc[nH]2)=N/C1=C\c1[nH]c(Cc2ccc(Cl)cc2)cc1Cc1ccc(Cl)cc1 | 6.1 nM | 107.5% | 4.8 nM | 100% | 102.5% | 92% | < 125 nM |  |  |
| CCCCCCCCc1cc(Cc2ccc(Cl)cc2)c(/C=C2\N=C(c3ccc[nH]3)C=C2OC)[nH]1 | 16 nM | 100.2% | 12 nM | 100% | 93.4% | 72% | 1100 nM |  |  |
